Experimental data reported in ChEMBL document CHEMBL4190249, “Antiproliferative and apoptotic activities of sequence-specific histone acetyltransferase inhibitors” (Eur J Med Chem, 2017).
Values belong to the compound of their own block, whether it stands above or below them. Calls of active or inactive are those of the source. The rule behind the calls is not given here.

Assays:
[1] = system: dsDNA; assay: Binding affinity to 5'-ACTTATTCCATATAGA-3'/3'-TGAATAAGGTATATCT-5' dsDNA (unknown origin) assessed as change in melting temperature at 2.5 uM by spectrophotometric method; type: nucleic-acid assay
[2] = system: dsDNA; assay: Binding affinity to 5'-ACTTATCCACTATAGA-3'/3'-TGAATAGGTGATATCT-5' dsDNA (unknown origin) assessed as change in melting temperature at 2.5 uM by spectrophotometric method; type: nucleic-acid assay
[3] = molecular target: Histone acetyltransferase p300 (Homo sapiens, UniProt Q09472); assay: Inhibition of p300 (unknown origin) using H3 peptide and acetyl-coA as substrate by fluorometric assay
Summary of the method: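 Fluorometric HAT kit assay with recombinant p300 core domain as enzyme and acetyl-CoA plus H3 histone peptide as substrates. Effectors were tested at 1 and 5 μM. HeLa nuclear extract served as positive control, and 0.5% DMSO was set as 100% activity.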

[4] = system: A549; assay: Antiproliferative activity against human A549 cells at 0.1 to 10 uM after 96 hrs by WST8 assay; type: functional, cell-based
Summary of the method: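 Cells seeded at 5×10^3 per well and grown 24 h at 37°C, 5% CO2. A549 medium was DMEM with 10% FBS and 2 mM L-glutamine. SW620 medium had 10% FBS and 1% penicillin/streptomycin. Medium was then replaced with conjugate at 0.1, 1, 5 or 10 μM for 96 h. WST-8 reagent was added and absorbance read at 450 nm. Results are mean ± SD.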

[5] = molecular target: Cellular tumor antigen p53 (Homo sapiens) (UniProt P04637); assay: Activation of p53 in human A549 cells assessed as upregulation of SPATA18 gene expression at 2 uM after 48 hrs by microarray analysis relative to control; type: cell-based
Summary of the method: (§1)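 A549 cells plated at 2×10^5 cells/well, treated 48 h at 2 μM, with DMSO vehicle as control. Whole-genome transcriptional profiling followed the manufacturer's protocol. Total RNA integrity was checked by Bioanalyzer before arraying.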

[6] = molecular target: Cellular tumor antigen p53 (Homo sapiens) (UniProt P04637); assay: Activation of p53 in human A549 cells assessed as upregulation of EDA2R gene expression at 2 uM after 48 hrs by microarray analysis relative to control; type: cell-based; summary of the method: as §1
[7] = system: A549; assay: Upregulation of ABCA12 gene expression in human A549 cells at 2 uM after 48 hrs by microarray analysis relative to control; type: functional; summary of the method: as §1
[8] = molecular target: Cellular tumor antigen p53 (Homo sapiens) (UniProt P04637); assay: Activation of p53 in human A549 cells assessed as upregulation of BTG2 gene expression at 2 uM after 48 hrs by microarray analysis relative to control; type: cell-based; summary of the method: as §1
[9] = system: A549; assay: Upregulation of MIR3189 gene expression in human A549 cells at 2 uM after 48 hrs by microarray analysis relative to control; type: functional; summary of the method: as §1
[10] = system: A549; assay: Upregulation of CDKN1A gene expression in human A549 cells at 2 uM after 48 hrs by microarray analysis relative to control; type: functional; summary of the method: as §1
[11] = system: A549; assay: Upregulation of SULF2 gene expression in human A549 cells at 2 uM after 48 hrs by microarray analysis relative to control; type: functional; summary of the method: as §1
[12] = system: A549; assay: Upregulation of WDR63 gene expression in human A549 cells at 2 uM after 48 hrs by microarray analysis relative to control; type: functional; summary of the method: as §1
[13] = molecular target: Cellular tumor antigen p53 (Homo sapiens) (UniProt P04637); assay: Activation of p53 in human A549 cells assessed as upregulation of FDXR gene expression at 2 uM after 48 hrs by microarray analysis relative to control; type: cell-based; summary of the method: as §1
[14] = molecular target: Cellular tumor antigen p53 (Homo sapiens) (UniProt P04637); assay: Activation of p53 in human A549 cells assessed as upregulation of MDM2 gene expression at 2 uM after 48 hrs by microarray analysis relative to control; type: cell-based; summary of the method: as §1
[15] = system: A549; assay: Upregulation of UIMC1 gene expression in human A549 cells at 2 uM after 48 hrs by microarray analysis relative to control; type: functional; summary of the method: as §1
[16] = system: A549; assay: Upregulation of MIR4713 gene expression in human A549 cells at 2 uM after 48 hrs by microarray analysis relative to control; type: functional; summary of the method: as §1
[17] = molecular target: Cellular tumor antigen p53 (Homo sapiens) (UniProt P04637); assay: Activation of p53 in human A549 cells assessed as upregulation of SESN1 gene expression at 2 uM after 48 hrs by microarray analysis relative to control; type: cell-based; summary of the method: as §1
[18] = system: A549; assay: Upregulation of SCARNA7 gene expression in human A549 cells at 2 uM after 48 hrs by microarray analysis relative to control; type: functional; summary of the method: as §1
[19] = system: A549; assay: Upregulation of MIR3685 gene expression in human A549 cells at 2 uM after 48 hrs by microarray analysis relative to control; type: functional; summary of the method: as §1
[20] = molecular target: Cellular tumor antigen p53 (Homo sapiens) (UniProt P04637); assay: Activation of p53 in human A549 cells assessed as upregulation of CYFIP2 gene expression at 2 uM after 48 hrs by microarray analysis relative to control; type: cell-based; summary of the method: as §1
[21] = system: A549; assay: Upregulation of POLH gene expression in human A549 cells at 2 uM after 48 hrs by microarray analysis relative to control; type: functional; summary of the method: as §1
[22] = molecular target: Cellular tumor antigen p53 (Homo sapiens) (UniProt P04637); assay: Activation of p53 in human A549 cells assessed as upregulation of TP53INP1 gene expression at 2 uM after 48 hrs by microarray analysis relative to control; type: cell-based; summary of the method: as §1
[23] = molecular target: Cellular tumor antigen p53 (Homo sapiens) (UniProt P04637); assay: Activation of p53 in human A549 cells assessed as upregulation of CD70 gene expression at 2 uM after 48 hrs by microarray analysis relative to control; type: cell-based; summary of the method: as §1
[24] = molecular target: Cellular tumor antigen p53 (Homo sapiens) (UniProt P04637); assay: Activation of p53 in human A549 cells assessed as upregulation of FAS gene expression at 2 uM after 48 hrs by microarray analysis relative to control; type: cell-based; summary of the method: as §1
[25] = system: A549; assay: Upregulation of GDF15 gene expression in human A549 cells at 2 uM after 48 hrs by microarray analysis relative to control; type: functional; summary of the method: as §1
[26] = system: A549; assay: Upregulation of GAS6-AS1 gene expression in human A549 cells at 2 uM after 48 hrs by microarray analysis relative to control; type: functional; summary of the method: as §1
[27] = system: A549; assay: Upregulation of ANKRD1 gene expression in human A549 cells at 2 uM after 48 hrs by microarray analysis relative to control; type: functional; summary of the method: as §1
[28] = molecular target: Cellular tumor antigen p53 (Homo sapiens) (UniProt P04637); assay: Activation of p53 in human A549 cells assessed as upregulation of DDB2 gene expression at 2 uM after 48 hrs by microarray analysis relative to control; type: cell-based; summary of the method: as §1
[29] = system: A549; assay: Upregulation of NEFL gene expression in human A549 cells at 2 uM after 48 hrs by microarray analysis relative to control; type: functional; summary of the method: as §1
[30] = system: A549; assay: Downregulation of SNORA9 gene expression in human A549 cells at 2 uM after 48 hrs by microarray analysis relative to control; type: functional; summary of the method: as §1
[31] = system: A549; assay: Downregulation of ALDH1L2 gene expression in human A549 cells at 2 uM after 48 hrs by microarray analysis relative to control; type: functional; summary of the method: as §1
[32] = molecular target: Cellular tumor antigen p53 (Homo sapiens) (UniProt P04637); assay: Activation of p53 in human A549 cells assessed as downregulation of CARS gene expression at 2 uM after 48 hrs by microarray analysis relative to control; type: cell-based; summary of the method: as §1
[33] = system: A549; assay: Downregulation of ASNS gene expression in human A549 cells at 2 uM after 48 hrs by microarray analysis relative to control; type: functional; summary of the method: as §1
[34] = system: A549; assay: Downregulation of TAS2R30 gene expression in human A549 cells at 2 uM after 48 hrs by microarray analysis relative to control; type: functional; summary of the method: as §1
[35] = molecular target: Cellular tumor antigen p53 (Homo sapiens) (UniProt P04637); assay: Activation of p53 in human A549 cells assessed as downregulation of STC2 gene expression at 2 uM after 48 hrs by microarray analysis relative to control; type: cell-based; summary of the method: as §1
[36] = system: A549; assay: Downregulation of ULBP1 gene expression in human A549 cells at 2 uM after 48 hrs by microarray analysis relative to control; type: functional; summary of the method: as §1
[37] = system: A549; assay: Downregulation of GUSBP3 gene expression in human A549 cells at 2 uM after 48 hrs by microarray analysis relative to control; type: functional; summary of the method: as §1
[38] = molecular target: Cellular tumor antigen p53 (Homo sapiens) (UniProt P04637); assay: Activation of p53 in human A549 cells assessed as downregulation of CHAC1 gene expression at 2 uM after 48 hrs by microarray analysis relative to control; type: cell-based; summary of the method: as §1
[39] = system: A549; assay: Induction of apoptosis in human A549 cells at 2 uM after 48 hrs by Annexin V-FITC/ethidium homodimer-3/Hoechst 33342 staining based fluorescence microscopic method; type: functional, cell-based
Summary of the method: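 A549 cells seeded in chamber slides at 2×10^4 cells/well and exposed to 2 μM for 48 h; vehicle control 0.1% DMSO. Cells were washed in binding buffer and stained with FITC-annexin V (apoptotic), ethidium homodimer III (necrotic) and Hoechst 33342 (all nuclei), then imaged by confocal fluorescence microscopy.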

[40] = system: A549; assay: Anticlonogenic activity against human A549 cells after 10 days; type: functional, cell-based; conditions: A549, 240 h
[41] = system: NCI-H157; assay: Anticlonogenic activity against human NCI-H157 cells after 10 days; type: functional, cell-based; conditions: NCI-H157, 240 h
[42] = system: NCI-H460; assay: Anticlonogenic activity against human NCI-H460 cells after 10 days; type: functional, cell-based; conditions: NCI-H460, 240 h

Sequence of Histone acetyltransferase p300 (Q09472 whole entry, the tested form may be a part): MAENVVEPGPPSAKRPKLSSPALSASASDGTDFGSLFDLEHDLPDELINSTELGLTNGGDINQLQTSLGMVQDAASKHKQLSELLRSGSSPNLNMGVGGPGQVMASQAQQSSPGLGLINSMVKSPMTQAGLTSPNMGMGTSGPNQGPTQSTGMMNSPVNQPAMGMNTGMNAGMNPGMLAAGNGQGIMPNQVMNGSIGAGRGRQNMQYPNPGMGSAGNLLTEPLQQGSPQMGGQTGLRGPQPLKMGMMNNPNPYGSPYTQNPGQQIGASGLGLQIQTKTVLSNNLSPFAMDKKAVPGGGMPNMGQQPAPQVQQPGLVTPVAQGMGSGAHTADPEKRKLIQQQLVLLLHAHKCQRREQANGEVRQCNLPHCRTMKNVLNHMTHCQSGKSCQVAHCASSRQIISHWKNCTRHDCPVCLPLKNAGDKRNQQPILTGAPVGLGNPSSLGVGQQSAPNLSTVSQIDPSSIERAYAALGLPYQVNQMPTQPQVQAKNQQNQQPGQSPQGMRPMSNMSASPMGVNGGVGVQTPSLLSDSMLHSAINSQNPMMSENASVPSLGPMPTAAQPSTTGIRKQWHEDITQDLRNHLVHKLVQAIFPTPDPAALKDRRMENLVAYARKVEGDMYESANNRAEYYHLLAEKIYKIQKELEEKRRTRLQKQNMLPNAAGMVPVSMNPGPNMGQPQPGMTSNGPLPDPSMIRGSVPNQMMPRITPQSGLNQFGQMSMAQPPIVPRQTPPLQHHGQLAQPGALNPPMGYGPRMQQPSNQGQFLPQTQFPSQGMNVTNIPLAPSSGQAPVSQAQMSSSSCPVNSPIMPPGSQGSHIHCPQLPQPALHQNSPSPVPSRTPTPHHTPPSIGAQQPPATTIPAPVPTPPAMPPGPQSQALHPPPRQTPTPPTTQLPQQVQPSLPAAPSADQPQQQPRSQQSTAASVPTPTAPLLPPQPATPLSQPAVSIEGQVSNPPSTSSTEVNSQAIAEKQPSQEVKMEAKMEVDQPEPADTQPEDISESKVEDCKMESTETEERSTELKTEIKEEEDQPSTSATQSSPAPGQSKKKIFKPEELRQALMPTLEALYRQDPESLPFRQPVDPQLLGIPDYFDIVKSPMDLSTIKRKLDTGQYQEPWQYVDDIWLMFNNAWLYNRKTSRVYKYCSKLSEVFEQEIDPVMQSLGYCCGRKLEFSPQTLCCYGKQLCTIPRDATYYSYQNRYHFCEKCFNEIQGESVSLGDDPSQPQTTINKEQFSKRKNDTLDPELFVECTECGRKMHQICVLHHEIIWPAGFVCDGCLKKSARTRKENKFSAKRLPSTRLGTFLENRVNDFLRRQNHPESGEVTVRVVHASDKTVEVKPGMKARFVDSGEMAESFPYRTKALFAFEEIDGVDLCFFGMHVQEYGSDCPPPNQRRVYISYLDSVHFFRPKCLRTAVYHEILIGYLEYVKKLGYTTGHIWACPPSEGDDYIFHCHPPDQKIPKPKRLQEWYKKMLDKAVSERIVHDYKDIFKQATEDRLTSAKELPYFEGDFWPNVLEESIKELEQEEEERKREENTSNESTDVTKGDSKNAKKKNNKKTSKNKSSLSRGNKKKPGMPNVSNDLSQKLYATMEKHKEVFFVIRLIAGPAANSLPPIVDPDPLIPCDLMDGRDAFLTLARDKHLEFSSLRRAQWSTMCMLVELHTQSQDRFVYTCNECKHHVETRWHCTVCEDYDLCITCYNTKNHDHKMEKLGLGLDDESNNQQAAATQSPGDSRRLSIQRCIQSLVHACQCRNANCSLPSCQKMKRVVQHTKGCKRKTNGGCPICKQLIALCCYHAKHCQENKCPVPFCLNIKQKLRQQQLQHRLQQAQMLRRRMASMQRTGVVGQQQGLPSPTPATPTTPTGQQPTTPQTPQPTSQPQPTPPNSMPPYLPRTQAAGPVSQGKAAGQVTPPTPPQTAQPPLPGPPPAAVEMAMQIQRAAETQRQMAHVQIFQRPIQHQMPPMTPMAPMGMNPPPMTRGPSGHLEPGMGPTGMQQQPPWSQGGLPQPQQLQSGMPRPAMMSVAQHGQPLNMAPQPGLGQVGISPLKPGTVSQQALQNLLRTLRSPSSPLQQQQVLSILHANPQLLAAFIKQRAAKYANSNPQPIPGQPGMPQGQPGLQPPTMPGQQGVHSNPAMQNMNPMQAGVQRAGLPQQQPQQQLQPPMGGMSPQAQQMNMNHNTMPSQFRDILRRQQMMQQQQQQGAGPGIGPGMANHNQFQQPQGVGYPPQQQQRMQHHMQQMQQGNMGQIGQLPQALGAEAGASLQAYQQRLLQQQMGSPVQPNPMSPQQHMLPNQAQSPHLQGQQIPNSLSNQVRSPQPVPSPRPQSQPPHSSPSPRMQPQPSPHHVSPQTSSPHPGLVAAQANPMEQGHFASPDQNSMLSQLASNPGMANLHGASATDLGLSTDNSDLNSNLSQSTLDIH
Sequence of Cellular tumor antigen p53 (Homo sapiens) (P04637 whole entry, looked up): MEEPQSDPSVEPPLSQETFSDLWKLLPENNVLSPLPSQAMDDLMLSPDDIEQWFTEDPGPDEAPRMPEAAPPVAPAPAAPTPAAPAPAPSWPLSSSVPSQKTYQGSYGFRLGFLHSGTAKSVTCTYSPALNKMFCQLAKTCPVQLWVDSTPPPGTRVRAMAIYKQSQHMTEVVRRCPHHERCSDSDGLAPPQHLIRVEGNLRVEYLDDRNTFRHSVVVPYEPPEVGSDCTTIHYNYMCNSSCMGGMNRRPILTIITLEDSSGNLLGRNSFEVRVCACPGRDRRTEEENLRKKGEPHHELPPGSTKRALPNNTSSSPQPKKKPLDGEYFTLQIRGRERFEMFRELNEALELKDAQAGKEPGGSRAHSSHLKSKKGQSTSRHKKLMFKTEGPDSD

- ΔTm [1]: 16.9 °C
- ΔTm [2]: 11 °C
- IC50 [3]: 3.9 to 4.2 µM
Compound: CC1=NN(c2ccc(C(=O)NCCC(=O)NCCC(=O)Nc3cc(C(=O)Nc4cn(C)c(C(=O)Nc5cn(C)c(C(=O)Nc6cc(C(=O)NCCCC(=O)Nc7cc(C(=O)Nc8cc(C(=O)Nc9cc(C(=O)Nc%10cc(C(=O)NCCCN(C)C)n(C)c%10)n(C)c9)n(C)c8)n(C)c7)n(C)c6)n5)n4)n(C)c3)cc2)C(=O)/C1=C/c1ccc(-c2cc(C)c(C)cc2[N+](=O)[O-])o1
- Activity [4]: Active

- ΔTm [1]: 13.6 °C
- ΔTm [2]: 20.9 °C
- IC50 [3]: 3.9 to 4.2 µM
- Activity [5]: inactive
- Activity [6]: inactive
- Activity [8]: inactive
- Activity [13]: inactive
- Activity [14]: inactive
- Activity [17]: inactive
- Activity [20]: inactive
- Activity [22]: inactive
- Activity [23]: inactive
- Activity [24]: inactive
- Activity [28]: inactive
- Activity [32]: inactive
- Activity [35]: inactive
- Activity [38]: inactive
Compound: CC1=NN(c2ccc(C(=O)NCCOCCOCC(=O)NCCC(=O)Nc3cn(C)c(C(=O)Nc4cc(C(=O)Nc5cn(C)c(C(=O)Nc6cn(C)c(C(=O)NCCCC(=O)Nc7cc(C(=O)Nc8cc(C(=O)Nc9cc(C(=O)Nc%10cc(C(=O)NCCCN(C)C)n(C)c%10)n(C)c9)n(C)c8)n(C)c7)n6)n5)n(C)c4)n3)cc2)C(=O)/C1=C/c1ccc(-c2cc(C)c(C)cc2[N+](=O)[O-])o1
- Activity [4]: Active
- Activity [7]: inactive
- Activity [9]: inactive
- Activity [10]: inactive
- Activity [11]: inactive
- Activity [12]: inactive
- Activity [15]: inactive
- Activity [16]: inactive
- Activity [18]: inactive
- Activity [19]: inactive
- Activity [21]: inactive
- Activity [25]: inactive
- Activity [26]: inactive
- Activity [27]: inactive
- Activity [29]: inactive
- Activity [30]: inactive
- Activity [31]: inactive
- Activity [33]: inactive
- Activity [34]: inactive
- Activity [36]: inactive
- Activity [37]: inactive
- Activity [39]: inactive

- IC50 [40]: 10 µM
- IC50 [41]: 6 µM
- IC50 [42]: 6.3 µM
Compound: CC1=NN(c2ccc(C(=O)O)cc2)C(=O)/C1=C/c1ccc(-c2cc(C)c(C)cc2[N+](=O)[O-])o1
- Activity [4]: inactive

- ΔTm [1]: 18.4 °C
- ΔTm [2]: 12.2 °C
- IC50 [3]: 3.9 to 4.2 µM
Compound: CC1=NN(c2ccc(C(=O)NCCOCCOCC(=O)NCCOCCOCC(=O)Nc3cc(C(=O)Nc4cn(C)c(C(=O)Nc5cn(C)c(C(=O)Nc6cc(C(=O)NCCCC(=O)Nc7cc(C(=O)Nc8cc(C(=O)Nc9cc(C(=O)Nc%10cc(C(=O)NCCCN(C)C)n(C)c%10)n(C)c9)n(C)c8)n(C)c7)n(C)c6)n5)n4)n(C)c3)cc2)C(=O)/C1=C/c1ccc(-c2cc(C)c(C)cc2[N+](=O)[O-])o1
- Activity [4]: Active
